Measurements as given in PMC2606940 (The Journal of General Physiology, 2009).
Where two headings read alike, the source gives them in different places.

Molecular target: T1, CLC-0 E166C/E127Q mutant (E127Q/K519) (Torpedo marmorata, UniProt P21564, C212S/E127Q/E166C)
T1 sequence (P21564 1-805 E127Q/E166C/C212S): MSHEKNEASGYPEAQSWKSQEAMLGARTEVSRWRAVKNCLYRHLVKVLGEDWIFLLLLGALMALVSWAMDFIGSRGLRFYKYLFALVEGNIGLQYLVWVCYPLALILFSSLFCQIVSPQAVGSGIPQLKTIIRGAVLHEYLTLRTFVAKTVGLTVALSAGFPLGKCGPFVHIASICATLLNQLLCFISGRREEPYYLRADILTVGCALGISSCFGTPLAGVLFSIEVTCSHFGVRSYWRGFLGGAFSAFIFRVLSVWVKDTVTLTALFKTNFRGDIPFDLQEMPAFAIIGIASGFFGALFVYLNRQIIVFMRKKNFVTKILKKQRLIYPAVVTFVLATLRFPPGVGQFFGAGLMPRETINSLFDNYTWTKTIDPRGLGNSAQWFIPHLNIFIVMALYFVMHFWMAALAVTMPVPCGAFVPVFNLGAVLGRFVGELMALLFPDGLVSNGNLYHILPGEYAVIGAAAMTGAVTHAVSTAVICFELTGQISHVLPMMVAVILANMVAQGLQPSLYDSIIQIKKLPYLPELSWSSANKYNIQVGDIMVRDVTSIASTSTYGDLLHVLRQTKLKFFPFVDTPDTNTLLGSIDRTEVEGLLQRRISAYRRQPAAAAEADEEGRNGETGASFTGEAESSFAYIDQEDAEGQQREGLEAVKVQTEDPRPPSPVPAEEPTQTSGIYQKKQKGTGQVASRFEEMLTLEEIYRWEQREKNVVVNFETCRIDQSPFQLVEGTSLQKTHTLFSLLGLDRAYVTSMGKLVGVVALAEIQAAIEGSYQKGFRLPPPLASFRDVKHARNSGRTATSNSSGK
Assay type: cell-based
Details: for IC50: read-out: Apparent affinity (K1/2)
Outline: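 CLC-0 mutants in the C212S background were transfected into HEK293 cells with lipofectamine and recorded 1–3 d later as excised inside-out patches. Both sides held 130 mM NaCl, 5 mM MgCl2, 10 mM HEPES and 1 mM EGTA, pH 7.4. CPA was perfused continuously onto the cytoplasmic face. Steady-state current over the last 10 ms was normalized to bracketing blocker-free controls and fitted to a Langmuir function for K1/2. Values are mean ± SEM of ~4–6 patches.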

O=C(O)COc1ccc(Cl)cc1 [CPA, p-chlorophenoxy acetate]
IC50 (−40 mV): 491 ± 58 µM | IC50 (−60 mV): 228 ± 23 µM | IC50 (−80 mV): 113 ± 10 µM | IC50 (−100 mV): 57 ± 4 µM | IC50 (−120 mV): 33 ± 3 µM | IC50 (−140 mV): 21 ± 2 µM | IC50 (−160 mV): 15 ± 2 µM | apparent koff (−160 mV): 17.9 s⁻¹ | apparent kon (−160 mV): 760000 M⁻¹ s⁻¹
